Measured values reported in ChEMBL document CHEMBL3046420, “A new antifungal and cytotoxic C-methylated flavone glycoside from Picea neoveitchii” (2012).

How the values were obtained:
Type in all cases: functional
Thielaviopsis paradoxa = experiment: Antifungal activity against Ceratocystis paradoxa assessed as mycelial growth inhibition at 100 ug/disc after 2 to 4 days by disk diffusion method relative to control; details: for zone of inhibition at 100 µg/disc: read-out: DIZ; for inhibition of growth at 100 µg/disc: read-out: GI
In short: (§1)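 Disc diffusion on PDA in 90 mm Petri plates. Sterile 5 mm filter paper discs were loaded with 10 µL of a 10 mg/mL MeOH solution, air-dried and set at the plate centre. Four 5 mm fungal plugs were placed inverted 20 mm from the disc. Plates were incubated at 29 °C for 2–4 days, until growth in the MeOH blank reached the centre. The inhibitory zone was measured in mm and expressed as % of the carbendazim zone. Triplicate.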

[1] = Cytotoxicity against Spodoptera litura cells assessed as growth inhibition at 20 mg/L after 24 hr by MTT assay relative to control; details: read-out: GI
In short: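 SL cells were grown in Grace's insect medium with 9% newborn calf serum at 27.5 °C and used in log phase. Cells were seeded in 96-well plates for 24 h, then exposed for 24 h to compound (DMSO stock diluted in medium); controls got 0.5% DMSO. MTT (0.5 mg/mL) was added for 4 h, formazan dissolved in DMSO, and A570 read. Three separate experiments.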

Athelia rolfsii = experiment: Antifungal activity against Athelia rolfsii assessed as mycelial growth inhibition at 100 ug/disk after 2 to 4 days by disk diffusion method relative to control; details: Agroathelia rolfsii; for zone of inhibition at 100 µg/disc: read-out: DIZ; for inhibition of growth at 100 µg/disc: read-out: GI; in short: as §1
Pyricularia grisea = experiment: Antifungal activity against Magnaporthe grisea assessed as mycelial growth inhibition at 100 ug/disk after 2 to 4 days by disk diffusion method relative to control; details: for zone of inhibition at 100 µg/disc: read-out: DIZ; for inhibition of growth at 100 µg/disc: read-out: GI
In short: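 Modified disc diffusion on PDA in 90 mm plates. Each 5 mm filter disc was loaded with 10 µL of a 10 mg/mL MeOH solution, air-dried and placed at the plate centre. Four 5 mm fungal plugs were set 20 mm from the disc. MeOH discs served as blank and carbendazim as positive control. Plates were incubated at 29 °C for 2–4 days. Inhibition zone (mm) was expressed as % of the carbendazim zone. Triplicate.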

Alternaria mali = experiment: Antifungal activity against Alternaria mali assessed as mycelial growth inhibition at 100 ug/disk after 2 to 4 days by disk diffusion method relative to control; details: for zone of inhibition at 100 µg/disc: read-out: DIZ; for inhibition of growth at 100 µg/disc: read-out: GI; in short: as §1

| SMILES | zone of inhibition at 100 µg/disc (Thielaviopsis paradoxa) | inhibition of growth at 100 µg/disc (Thielaviopsis paradoxa) | inhibition of growth at 20 µg/mL [1] | zone of inhibition at 100 µg/disc (Athelia rolfsii) | inhibition of growth at 100 µg/disc (Athelia rolfsii) | zone of inhibition at 100 µg/disc (Pyricularia grisea) | inhibition of growth at 100 µg/disc (Pyricularia grisea) | zone of inhibition at 100 µg/disc (Alternaria mali) | inhibition of growth at 100 µg/disc (Alternaria mali) |
| --- | --- | --- | --- | --- | --- | --- | --- | --- | --- |
| O=c1c(O[C@@H]2O[C@H](CO)[C@@H](O)[C@H](O)[C@H]2O)c(-c2ccc(O[C@@H]3O[C@H](CO)[C@@H](O)[C@H](O)[C@H]3O)cc2)oc2cc(O)cc(O)c12 | 0 mm | 0% | 23.1% | 3.7 mm | 31.9% | 0 mm | 0% | 2.4 mm | 24.2% |
| COc1c(-c2ccc(O)cc2)oc2c(O[C@@H]3O[C@H](CO)[C@@H](O)[C@H](O)[C@H]3O)c(O)c(C)c(O)c2c1=O | 6.2 mm | 24.1% | 62.5% | 9.4 mm | 81% | 7.6 mm | 40.9% | 7.2 mm | 72.7% |
| COc1c(-c2ccc(O[C@@H]3O[C@H](CO)[C@@H](O)[C@H](O)[C@H]3O)cc2)oc2c(O[C@@H]3O[C@H](CO)[C@@H](O)[C@H](O)[C@H]3O)c(O)c(C)c(O)c2c1=O | 0 mm | 0% | 64.4% | 4.8 mm | 41.4% | 5.7 mm | 30.6% | 4.3 mm | 43.4% |
| O=c1cc(-c2ccc(O)cc2)oc2cc(O[C@@H]3O[C@H](CO)[C@@H](O)[C@H](O)[C@H]3O)cc(O)c12 [APIGETRIN] | 0 mm | 0% | 7.8% | 4.8 mm | 41.4% | 3.3 mm | 17.7% | 5.8 mm | 58.6% |
| COC(=O)Nc1nc2ccccc2[nH]1 [CARBENDAZIM] | 25.7 mm | 100% |  | 11.6 mm | 100% | 18.6 mm | 100% | 9.9 mm | 100% |
| COc1cc(CCCO)ccc1O[C@@H]1O[C@H](CO)[C@@H](O)[C@H](O)[C@H]1O [DIHYDROCONIFERIN] | 0 mm | 0% | 4% | 0 mm | 0% | 8.6 mm | 46.2% | 3.1 mm | 31.3% |
| C[C@@H]1O[C@@H](OC[C@H]2O[C@@H](OC(=O)/C=C/c3ccccc3)[C@H](O)[C@@H](O)[C@@H]2O)[C@H](O)[C@H](O)[C@H]1O [GLEDITSCHIASIDE A] | 0 mm | 0% | 62.2% | 0 mm | 0% | 0 mm | 0% | 0 mm | 0% |
| COc1cc([C@H]2Oc3c(O)cc(CCCO)cc3[C@@H]2CO)ccc1O[C@@H]1O[C@@H](C)[C@H](O)[C@@H](O)[C@H]1O [MASSONIANOSIDE B] | 5.6 mm | 21.8% | 17.9% | 0 mm | 0% | 7 mm | 37.6% | 8.8 mm | 88.9% |
| C=C(C)[C@H]1Cc2c(ccc3c2O[C@@H]2COc4cc(OC)c(OC)cc4[C@@H]2C3=O)O1 [ROTENONE] |  |  | 74.4% |  |  |  |  |  |  |
| O=c1ccc2ccc(O[C@@H]3O[C@H](CO)[C@@H](O)[C@H](O)[C@H]3O)cc2o1 [SKIMMIN] | 1.5 mm | 5.8% | 15.3% | 2.8 mm | 24.1% | 0 mm | 0% | 0 mm | 0% |
| O=C(/C=C/c1ccc(O)cc1)OC[C@H]1O[C@@H](Oc2c(-c3ccc(O)cc3)oc3cc(O)cc(O)c3c2=O)[C@H](O)[C@@H](O)[C@@H]1O [TILIROSIDE] | 7.1 mm | 27.6% | 65% | 2.6 mm | 22.4% | 0 mm | 0% | 5.5 mm | 55.6% |
